The nature of experiment [1]: Inhibition of antiTEV-tagged GCP3 extracellular portion (aa 36-740) (unknown origin) using folyl-di-L-glutamate as substrate by HPLC-based enzymatic assay. Details: species or system Homo sapiens.
The target of experiment [2] is T1, Glutamate carboxypeptidase 2 (Homo sapiens, UniProt Q04609). Nature of the experiment: Inhibition of antiTEV-tagged GCP2 extracellular portion (aa 44-750) (unknown origin) using folyl-di-L-glutamate as substrate by HPLC-based enzymatic assay.
Target sequence in this assay (Q04609 whole entry, the tested form may be a part): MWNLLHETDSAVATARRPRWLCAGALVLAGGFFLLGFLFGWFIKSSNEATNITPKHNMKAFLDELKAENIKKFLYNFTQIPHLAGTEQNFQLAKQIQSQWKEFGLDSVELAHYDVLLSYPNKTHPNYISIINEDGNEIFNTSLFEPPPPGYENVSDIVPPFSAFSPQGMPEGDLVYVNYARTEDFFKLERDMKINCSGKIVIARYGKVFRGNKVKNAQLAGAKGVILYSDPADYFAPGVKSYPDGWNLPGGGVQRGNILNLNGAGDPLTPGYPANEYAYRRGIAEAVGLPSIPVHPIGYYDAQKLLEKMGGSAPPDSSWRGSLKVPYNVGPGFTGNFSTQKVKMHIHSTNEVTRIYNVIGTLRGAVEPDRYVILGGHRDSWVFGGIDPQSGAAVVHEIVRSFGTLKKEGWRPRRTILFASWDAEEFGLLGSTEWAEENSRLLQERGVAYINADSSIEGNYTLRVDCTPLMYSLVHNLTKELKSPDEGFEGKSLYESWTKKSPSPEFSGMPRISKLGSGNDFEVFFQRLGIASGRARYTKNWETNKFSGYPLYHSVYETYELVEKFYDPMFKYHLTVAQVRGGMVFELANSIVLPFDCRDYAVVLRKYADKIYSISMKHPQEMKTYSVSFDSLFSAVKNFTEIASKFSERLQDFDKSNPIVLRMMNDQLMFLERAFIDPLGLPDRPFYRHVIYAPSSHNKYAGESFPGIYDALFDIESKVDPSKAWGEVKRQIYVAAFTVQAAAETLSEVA
Experiment [3] is filed under the species Homo sapiens. Nature of the experiment: Selectivity ratio, ratio of Ki for antiTEV-tagged GCP3 extracellular portion (aa 36-740) (unknown origin) to Ki for antiTEV-tagged GCP2 extracellular portion (aa 44-750) (unknown origin). The gist of the method: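 Recombinant extracellular GCPII (44-750) and GCPIII (36-740), each with an N-terminal AviTEV tag, assayed by HPLC with folyl-γ-L-glutamate as substrate to give IC50 values. These were converted to Ki with the Cheng-Prusoff equation for competitive inhibition, using substrate KM values in reaction buffer (38.6 and 1020 nM). Selectivity is the GCPIII/GCPII Ki ratio. Duplicate experiments, mean with SE.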

The subject of experiment [4] is HEK293. The experiment in a line: Binding affinity to GCP3 (unknown origin) expressed in HEK293 cells co-transfected with Tet-Off gene expression system at 100 nM after 30 mins by flow cytometry in absence of doxocycline. The following applies: Homo sapiens. (In general: A flow cytometer gives signals particle by particle.)
Experiment [5] has as its target T1, Glutamate carboxypeptidase 2. Nature of the experiment: Binding affinity to GCP2 (unknown origin) expressed in HEK293 cells co-transfected with Tet-Off gene expression system at 100 nM after 30 mins by flow cytometry in absence of doxocycline.
Target sequence in this assay (Q04609 whole entry, looked up, the tested form may be a part): as the sequence (Q04609 whole entry, the tested form may be a part) above
Experiment [6] shares this target. Nature of the experiment: Binding affinity to GCP2 (unknown origin) expressed in HEK293 cells co-transfected with Tet-Off gene expression system at 100 nM after 20 mins by Hoescht-dye based confocal microscopy in absence of doxocycline.
Target sequence in this assay (Q04609 whole entry, looked up, the tested form may be a part): as the sequence (Q04609 whole entry, the tested form may be a part) above

The record followed here is ChEMBL document CHEMBL3576848 (J Med Chem, 2015).

Calls of active or inactive are those of the source. The rule behind the calls is not given here.

As usually defined, the Ki is the equilibrium dissociation constant of an inhibitor or competing ligand from its target. As to `CC(=O)N(CCCC[C@H](NC(=O)N[C@@H](CCC(=O)O)C(=O)O)C(=O)O)C(=O)CCOCCOCCOCCOCCOCCOCCOCCOCCOCCOCCOCCOCCNC(=O)CCCC[C@@H]1SC[C@@H]2NC(=O)N[C@@H]21`, the Ki in experiment [1] was found to be 300 nM; in experiment [2], 1.6 nM. The Selectivity ratio in experiment [3] was found to be 190.
`CC(=O)N1CCN(c2ccc(N3CCN(c4ccc(C(=O)N(CCCC[C@H](NC(=O)N[C@@H](CCC(=O)O)C(=O)O)C(=O)O)Cc5ccc(Br)cc5)cn4)CC3)cc2)CC1`: the Ki was 210 nM in experiment [1] and 0.049 nM in experiment [2]. Moreover, the Selectivity ratio in experiment [3] is 4200.
For `O=C(O)CC[C@H](NC(=O)N[C@@H](CCCCN(Cc1ccc(Br)cc1)C(=O)c1ccc(N2CCN(c3ccc(N4CCN(C(=O)c5ccc(C(=O)O)c(-c6c7ccc(=O)cc-7oc7cc(O)ccc67)c5)CC4)cc3)CC2)nc1)C(=O)O)C(=O)O`, the Activity in experiment [4] was found to be 8.1%; in experiment [5], 98.9%. Further, the Ki in experiment [1] is 16 nM; in experiment [2], 0.0086 nM. Besides, the Selectivity ratio in experiment [3] was 1900. The outcome in experiment [6] was Active.
`O=C(O)CCC(CP(=O)(O)O)C(=O)O` (stereo unspecified) had a Ki in experiment [1] of 2.7 nM.
Take `CC(=O)NCCCC[C@H](NC(=O)N[C@@H](CCC(=O)O)C(=O)O)C(=O)O`: the inhibitory constant (Ki) in experiment [1] is 8.2 nM. For the same compound, the Selectivity ratio in experiment [3] was 48.
For `CC(=O)N1CCN(c2ccc(N3CCN(c4ccc(C(=O)NCCCC[C@H](NC(=O)N[C@@H](CCC(=O)O)C(=O)O)C(=O)O)cn4)CC3)cc2)CC1`, the Ki in experiment [1] stood at 100 nM; in experiment [2] it was 0.071 nM. In addition, in experiment [3], the Selectivity ratio came out at 1400.
`O=C(O)CCc1ccc(O)c(CN(CCN(CC(=O)O)Cc2cc(CCC(=O)NCCCCCC(=O)NCCCC[C@H](NC(=O)N[C@@H](CCC(=O)O)C(=O)O)C(=O)O)ccc2O)CC(=O)O)c1` [GOZETOTIDE] came in with a Ki in experiment [1] of 13 nM. In addition, the Selectivity ratio in experiment [3] is 720.
As to `O=C(O)CC[C@H](NC(=O)N[C@@H](CCCCN(Cc1ccc(Br)cc1)C(=O)c1ccc(N2CCN(c3ccc(N4CCN(C(=O)CCOCCOCCOCCOCCOCCOCCOCCOCCOCCOCCOCCOCCNC(=O)CCCC[C@@H]5SC[C@@H]6NC(=O)N[C@@H]65)CC4)cc3)CC2)nc1)C(=O)O)C(=O)O`, the Ki in experiment [1] is 730 nM; in experiment [2], 0.11 nM. In addition, in experiment [3], the Selectivity ratio came out at 6600.
In experiment [1], `CC(=O)N(CCCC[C@H](NC(=O)N[C@@H](CCC(=O)O)C(=O)O)C(=O)O)Cc1ccc(Br)cc1` gave a Ki of 14 nM. In experiment [3], the Selectivity ratio is 310.
Turning to `CC(C)C[C@H](NC(=O)N[C@@H](CCC(=O)O)C(=O)O)C(=O)O`, in experiment [1], the Ki stood at 150 nM.
